# Rows were chosen to be rich in hits. Some 1.3% of all compounds tested hit in one or more screens of this group.
# PDI inh – inhibitors of human PDI, primary screen, biochemical, turbidity, single point, plate reader. PDI insulin aggregation turbidity, A650, 90 min. inhibition, % at 10 µM. 350,000 compounds, 0.052% hits;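 active = mean inhibition across replicates of 30% or more, whatever share of single replicates reach that level; inconclusive = mean inhibition below 30% while every single replicate reaches 30%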
# MLL AF4-AF9 inh – inhibitors of AF4 peptide binding to AF9, primary screen, biochemical, AlphaScreen, biotin-AF4 peptide, FLAG-AF9, single point. Protein AF-9 (Homo sapiens), P42568. inhibition, % at 10 µM. 350,000 compounds, 0.47% hits. AID 651704, 2012;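 active = every replicate reaching a set inhibition limit, whatever the replicate mean, cut at about 25% in these data; inconclusive = mean inhibition reaches that limit but some replicates miss it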
# SIRT5 inh – SIRT5 desuccinylase inhibitors, primary screen, biochemical, fluorescence imaging, single point, set 5; NAD-dependent protein deacylase sirtuin-5, mitochondrial (Homo sapiens), Q9NXA8; Purified SirT5, succinyl-peptide AMC, trypsin-coupled fluorescence; inhibition, % at 15 µM; 330,000 compounds, 1.1% hits; in the data active = inhibition above about 15%; inconclusive = no clear call, values can overlap the other calls
# Target sequence (Q9NXA8 whole entry, looked up): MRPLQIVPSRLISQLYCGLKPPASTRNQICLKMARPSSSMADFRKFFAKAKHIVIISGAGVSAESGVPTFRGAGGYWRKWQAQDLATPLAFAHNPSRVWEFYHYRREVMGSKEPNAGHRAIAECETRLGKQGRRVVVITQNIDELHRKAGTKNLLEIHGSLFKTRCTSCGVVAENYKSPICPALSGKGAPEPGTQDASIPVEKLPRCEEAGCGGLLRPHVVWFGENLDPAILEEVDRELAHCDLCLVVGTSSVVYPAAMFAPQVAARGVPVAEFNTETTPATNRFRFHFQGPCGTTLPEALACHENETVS
# ERp5 inh – inhibitors of ERp5-driven insulin aggregation, primary screen, biochemical, turbidity, absorbance 650 nm, single point; 350,000 compounds, 0.05% hits; Protein disulfide-isomerase A6 (Homo sapiens), Q15084; AID 651711, 2012; inhibition, % at 9.99 µM; 90 min;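 active = mean replicate inhibition above about 25%, with every replicate also reaching it, limit read from the data, passing the limit was not always enough; inconclusive = only one of those two criteria met; inactive = neither criterion met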
# FN deposit inh – inhibitors of fibronectin matrix deposition, primary screen, AH1F cells, Alexa488-fibronectin fluorescence, plate reader. AID 743247, 2014. inhibition, % at 12.6 µM. AH1F fibroblasts, overnight. 350,000 compounds, 0.086% hits;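 active = mean inhibition across replicates of 30% or more, regardless of how many single replicates reach that level; inconclusive = mean under 30% yet at least half of replicates reach 30%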
#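 material = AH1F fibroblast monolayer depositing Alexa488-labelled fibronectin into matrix | amount = 10000 AH1F cells/well | buffer or medium = DMEM plus 2% serum, read in PBS | incubation = 1 h cell adhesion before compound, then overnight fibronectin incubation | detection = fluorescence at 485 nm excitation, 525 nm emission | evaluation = percent inhibition as loss of matrix-bound fibronectin fluorescence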
# Hits are given with their value; 0 = inactive; ? = inconclusive; - = no result shown.
SMILES,PDI inh,MLL AF4-AF9 inh,SIRT5 inh,ERp5 inh,FN deposit inh
Cc1cc(Cl)ccc1OCC(=O)NNC(=O)C1CSC2(C)CCC(=O)N12 (stereo unspecified),0,0,0,0,0
O=C(C[C@H]1CC[C@H](NS(=O)(=O)c2ccc(F)cc2)[C@@H](CO)O1)NCCN1CCCCC1,-,0,0,0,-
O=C(NC1CC1)C1CCN(C2CCN(C(=O)CC3=CCCCC3)CC2)CC1,0,0,28.9,0,0
COc1ccc([C@H]2N[C@]3(CCCN(Cc4ccc(C)cc4)C3=O)[C@H]3C(=O)N(C)C(=O)[C@@H]23)cc1,0,0,39.0,0,0
CSc1ccccc1NC(=O)COC(=O)CCC(=O)c1ccc(F)cc1,0,0,20,0,0
O=C(COc1ccc(Cc2ccccc2)cc1)c1ccc(F)cc1,0,0,16,0,0
CC(C)NC(=O)N(C)C[C@H]1Oc2ccc(NC(=O)CCN3CCOCC3)cc2C(=O)N([C@H](C)CO)C[C@@H]1C,0,0,0,0,39
COc1ccc(NC(=O)Nc2ccc3c(c2)C(=O)N([C@@H](C)CO)C[C@@H](C)[C@H](CN(C)C(=O)Nc2ccc(C(F)(F)F)cc2)OCCCC[C@@H](C)O3)cc1,-,0,18,0,-
COc1ccc(NC(=O)Nc2ccc3c(c2)C(=O)N([C@@H](C)CO)C[C@@H](C)[C@@H](CN(C)CC2CC2)OCCCC[C@@H](C)O3)cc1,-,26,0,0,0
C[C@H](C(=O)N(C)C[C@@H]1OCc2ccccc2-c2c(n(C)c3ccccc23)C(=O)N([C@H](C)CO)C[C@H]1C)c1ccccc1,-,0,0,0,0
C[C@H](CO)N1C[C@H](C)[C@H](CN(C)Cc2cccnc2)OCc2ccccc2-c2ccccc2C1=O,-,0,0,0,0
CCCCCCN1C[C@@H](O)[C@H](n2cc(COC(=O)c3ccccc3)nn2)C[C@@H]1c1ccc(C)cc1,0,0,24,0,0
Cc1ccc(N=C2C(=O)Nc3ccc(Br)cc32)cc1,0,0,15.3,0,0
CCOC(=O)C(NC(C)=O)(Nc1ccc(S(=O)(=O)Nc2onc(C)c2C)cc1)C(F)(F)F (stereo unspecified),0,-,-,-,0
COc1ccc2c3c(n(C)c2c1)[C@H](CO)NCC31CCN(Cc2ccc(Cl)cc2)CC1,-,44.1,-,-,-
O=C1C(NS(=O)(=O)c2ccc(Br)cc2)=C(N2CCCCC2)C(=O)c2ccccc21,0,38,0,0,0
CCOCCCNCc1ccc(OCc2ccccc2C)c(OC)c1,0,0,20,0,0
CCN1CCc2nc3ccccc3c(C(=O)Nc3ccc(NC(C)=O)cc3)c2C1,0,0,0,0,0
CCCC/C=C/[C@H](c1ccccc1)[C@H](CO)Cc1cccnc1,0,-,-,0,0
COc1ccc2c3c(n(C)c2c1)[C@@H](CO)NCC31CCN(Cc2ccccc2F)CC1,-,0,-,-,-
COc1cc(O)c(C(CC(=O)N2CCN(c3ccccc3)CC2)c2ccc(N(C)C)cc2)c(OC)c1 (stereo unspecified),0,28,-,0,0
O=C(Oc1ccc(O)cc1)C12CC3CC(CC(C3)C1)C2,65,0,0,0,0
N#CC1=C(N)C(C#N)(C#N)C(c2ccncc2)C2CN(C(=O)OCc3ccccc3)CC=C12 (stereo unspecified),0,-,-,-,-
Cc1cccc(-c2cc(N3CCCN(C)CC3)n3nccc3n2)c1,0,30,0,0,0
C=CCNC(=O)CNS(=O)(=O)c1ccc(F)cc1,0,0,18,0,-
O=C(CC1CC1)N1CC(=O)N2[C@H](CO)[C@H](c3ccc(C#Cc4ccc(F)cc4)cc3)[C@H]2C1,-,0,0,0,-
O=C1/C(=C\c2cc([N+](=O)[O-])ccc2O)SC(=S)N1Cc1ccc(Cl)cc1,0,0,16,0,0
C[C@@H]1CN([C@@H](C)CO)C(=O)c2c(c3ccccc3n2C)-c2ccccc2CO[C@H]1CN(C)Cc1ccc(-c2ccccc2)cc1,-,0,0,-,0
COC(=O)c1ccc(N2CCOCC2)c(NC(=O)c2ccc3c(c2)OCO3)c1,0,0,0,0,0
CC(=O)Nc1cccc(/C(C)=N/Nc2ccc(S(=O)(=O)Nc3ccccc3C(=O)O)cc2[N+](=O)[O-])c1,0,0,21,0,0
